# Screens: PubChem BioAssay, several laboratories
# PTPN22 inh 2 – LYP (human) phosphatase inhibition. hit rate 0.21% among 96,000. Q9Y2R2. AID 640. recombinant LYP catalytic domain, DiFMUP fluorescence. inhibition, % at 2 µM;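 active = inhibition at 2 µM at or above a set limit, the screen mean plus 3 SD, cut at about 24% in these data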
# Rev-RRE block – inhibitors of HIV-1 Rev-RRE RNA interaction; P05866; Rev peptide-RRE RNA binding, FRET; hit rate 0.79% among 97,000; AID 704; inhibition, % at 8 µM;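 active = inhibition above the screen-wide mean plus 3 SD, cut at about 35% in these data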
# Target sequence (P05866 whole entry, looked up): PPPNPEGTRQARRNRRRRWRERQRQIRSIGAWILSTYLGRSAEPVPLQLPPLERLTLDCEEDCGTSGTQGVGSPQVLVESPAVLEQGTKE
#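 Test system: Cy5-tagged RRE RNA duplex with fluorescein-tagged Rev peptide | Read-out: % inhibition of FRET ratio versus controls | Probe or stimulus: Labelled Rev peptide | Incubation: 5 min RNA-compound premix plus 15 min binding step, 25 °C | Technique: FRET fluorescence readout | Benchmarks: DMSO low control, neomycin B high control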
# Plk1 PBD FP – inhibitors of human Plk1 polo box domain binding | Plk1 PBD phosphopeptide binding, fluorescence polarization | AID 693 | inhibition, %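 (tested at about 20 µM)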 | P53350 | hit rate 0.13% among 97,000; in the data active = inhibition above about 34%, passing the limit was not always enough
# LYP act – increases human PTPN22 phosphatase activity; activation, % at 2 µM; recombinant LYP, DiFMUP fluorescence; 0 = plate median, 100 = signal doubled; hit rate 0.11% among 96,000;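 active = activation at 2 µM above a set limit, the mean plus 5 SD, cut at about 37% in these data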
# PLK1 kinase inh – blocks human PLK1 kinase activity; recombinant PLK1 kinase, TR-FRET peptide phosphorylation; inhibition, % at 10 µM; hit rate 0.53% among 97,000; AID 619;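 active = inhibition of 50% or more in the single-concentration screen; inactive = inhibition below 50%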
# EphB4 ephrin blk – EphB4-ephrin-B2 interaction antagonism. P54760. EphB4 LBD / TNYL-RAW-Alexa532 peptide, fluorescence polarization. inhibition, % at 7 µM. hit rate 0.15% among 97,000;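 active = inhibition above the screen-wide mean inhibition plus 3 SD, cut at about 15% in these data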
# A number is an active result; . = inactive; / = not tested or not shown; [ ] = another dose, or the depositor's remark. Sampled rows, rich in hits. Any-hit rate of the full collection: about 1.8%.
SMILES,PTPN22 inh 2,Rev-RRE block,Plk1 PBD FP,LYP act,PLK1 kinase inh,EphB4 ephrin blk
Nc1ccc(-n2nncc2-c2ccc(Cl)cc2)cc1,.,.,.,.,.,.
CCOC(=O)N1CCC(N2C(=O)c3cc(C(=O)NC4CCCCC4)ccc3C2O)CC1 (stereo not drawn),/,.,.,/,61,.
Cc1cc(C)c(C#N)c(SCC(=O)c2ccc(Cl)cc2Cl)n1,.,.,.,.,.,.
CCN1CCN(CCNC(=O)C2CCCN(Cc3nc(-c4cccc(Cl)c4)oc3C)C2)CC1 (stereo not drawn),/,.,.,/,57,.
COC(=O)Oc1ccc(/C=N/NC(=O)CN(c2ccccc2Cl)S(C)(=O)=O)cc1OC,.,.,.,.,.,.
N#C/C(=N\Nc1ccccc1Cl)C(=O)c1ccccc1,.,.,.,.,.,.
CN(c1ccccc1C(=O)Nc1ccccc1C(=O)NCc1ccco1)S(C)(=O)=O,.,.,.,.,.,15
O=S(=O)(NCc1cn2ccsc2n1)c1ccc2c(c1)OCCO2,.,.,.,.,.,.
Cc1oc(-c2ccc(Cl)cc2)nc1CS(=O)CC(=O)NCCN1CCCC1 (stereo not drawn),/,.,.,/,60,.
CCOC(=O)C1=C(C)OC(N)=C(C#N)C1c1c(C)nn(-c2ccc(C)cc2)c1Cl (stereo not drawn),33,.,.,.,.,.
Cc1cccc(-c2csc(N)c2C(=O)OC(C)C)c1,.,.,.,.,.,.
O=C(NC1CCCCC1)c1nc2c(nnn2Cc2ccccc2Cl)c(=O)[nH]1,.,.,.,.,.,.
c1ccc(CNc2ncnc3nc[nH]c23)cc1,.,.,.,.,.,.
C=CCNC(=S)NNC(=O)c1cccn(Cc2ccc(Cl)cc2Cl)c1=O,49,.,.,.,.,.
CCN(CC)c1ccc2c(c1)OC(N)=C(C#N)C2c1cccnc1 (stereo not drawn),.,121[fluorescence artefact?],.,.,.,.
O=[N+]([O-])c1ccc(N/N=C\c2cccn2-c2ccccc2)nc1,.,41,.,.,.,.
COc1ccc(CN2CCN(C(=O)c3ccco3)CC2)cc1,37,.,.,.,.,.
O=C1NC(=S)N/C1=C/c1cc([N+](=O)[O-])ccc1O,.,111[fluorescence artefact?],.,.,.,.
CCCCCSc1nnc2c(n1)OC(C)N(C(C)=O)c1ccccc1-2 (stereo not drawn),/,.,.,/,57,.
CCOc1ccc(C(Nc2ccc(C)cc2)P2(=O)OCCC(C)O2)cc1 (stereo not drawn),.,.,.,.,.,.
Oc1c(CN2CCCCC2)cc(COCc2ccccc2)c2cccnc12,.,.,.,.,.,20
O=C(COC(=O)Cn1c(C(F)(F)F)nc2ccccc21)Nc1ccc2c(c1)OCCO2,.,.,.,.,.,.
Cc1nc(-c2cccnc2)sc1C(=O)Nc1ccc(Cl)cc1,.,.,.,.,.,.
CS(=O)(=O)Nc1nc2n(n1)C(c1ccccc1)C=C(c1ccc(Br)cc1)N2 (stereo not drawn),.,61,.,.,.,.
Cc1cc(=O)n(CC(C)C)c(O)c1C#N,.,.,.,.,.,17
SMILES,PTPN22 inh 2,Rev-RRE block,Plk1 PBD FP,LYP act,PLK1 kinase inh,EphB4 ephrin blk
O=C1CCC(=O)N1c1nc2n(n1)C(c1ccccc1)C=C(c1ccc(Br)cc1)N2 (stereo not drawn),.,84[fluorescence artefact?],.,.,.,.
CCNC(=S)NNC(=O)c1cccn(Cc2ccc(Cl)cc2Cl)c1=O,60,.,.,.,.,.
CCc1nc(SCC(=O)Nc2sc(C)c(C)c2C(=O)OC)c2ccccc2n1,.,.,.,.,.,.
Cc1ccc(C(=O)NCCn2cc(SCC(=O)Nc3cc(C)on3)c3ccccc32)cc1,/,.,.,/,62,.
CCc1cccc(NC(=O)CN(c2ccc(OC)cc2)S(=O)(=O)c2c(C)n[nH]c2C)c1,.,.,.,.,.,.
CCOC(=O)N1CCN(C(=O)CSCc2nc(-c3ccccc3C)oc2C)CC1,.,.,.,.,.,.
O=C(NCc1ccc2c(c1)OCO2)c1cccc(C(=O)NCc2ccc3c(c2)OCO3)c1,.,.,.,.,.,.
CC(C)N(CCNC(=O)c1cn(C)c2ccc(S(=O)(=O)N(C)C)cc2c1=O)Cc1ccccc1,/,.,.,/,59,.
O=C1C(=O)N(CCN2CCCCC2)c2ccccc21,.,.,.,.,53,.
CCSc1ncc(/C=N/Nc2ccc([N+](=O)[O-])cc2)n1C,.,66[fluorescence artefact?],.,.,.,.
CS(=O)(=O)c1ccc2nc(N)sc2c1,.,.,.,.,.,.
Cc1ccc(-c2nc(CS(=O)CC(=O)NCCN3CCOCC3)c(C)o2)cc1 (stereo not drawn),/,.,.,/,59,.
CCOC(=O)N1CCN(C(=O)C2CCN(Cc3nc(-c4ccccc4C)oc3C)CC2)CC1,/,.,.,/,68,.
Cc1ccccc1Cn1ccc(NC(=O)CCSc2nc(-c3ccco3)cc(C(F)(F)F)n2)n1,25,.,.,.,.,.
CNc1nc2[nH]c(=O)c3c(c2s1)OC(N)=C(C#N)C3c1cccc(F)c1 (stereo not drawn),.,99[fluorescence artefact?],.,.,.,.
CCOc1ccc(N(CC(=O)Nc2ccccc2C(=O)NCc2ccco2)S(C)(=O)=O)cc1,41,.,.,.,.,.
Cc1c2cc(O)c(=O)cc-2oc2cc(O)c(O)cc12,94,140[fluorescence artefact?],130,.,.,49[fluorescence artefact?]
Cc1ccc(CNC(=O)C2CCC(=O)N2CCc2ccccc2)cc1 (stereo not drawn),.,.,.,.,.,.
O=C(CSc1nnc(-c2ccc(Cl)s2)o1)N1CCCc2ccccc21,24,.,.,.,.,.
CCCCc1ccc(Nc2ncnc3nc[nH]c23)cc1,.,.,.,.,.,.
O=C(CSc1cn(CCNC(=O)c2ccccc2)c2ccccc12)NCc1ccco1,/,.,.,/,67,.
Cn1cc(Cl)c(C(=O)OCC(=O)Nc2ccccc2)n1,.,.,.,.,.,15
CCCCNC(=O)CS(=O)Cc1nc(-c2cccc(Cl)c2)oc1C (stereo not drawn),/,.,.,/,65,.
COc1ccc(CNC(=O)CS(=O)Cc2nc(-c3ccccc3C)oc2C)cc1 (stereo not drawn),/,.,.,/,67,.
COc1ccc(-c2nc(CS(=O)CC(=O)NCc3ccc4c(c3)OCO4)c(C)o2)cc1 (stereo not drawn),.,.,.,.,.,.
Cc1cccc(NC(=O)CCc2ccc(S(=O)(=O)NC3CCCCC3)cc2)c1,.,.,.,.,.,.
CC1CC(c2ccccc2)n2nc(N3C(=O)c4ccccc4C3=O)nc2N1 (stereo not drawn),.,.,.,.,.,.
Cc1cc(NC(=O)CSc2cn(CCNC(=O)c3ccccc3)c3ccccc23)no1,.,.,.,.,.,.
